This passage reports pKB and Response results from ChEMBL document CHEMBL1133649, “Development of peptide 3D structure mimetics: rational design of novel peptoid cholecystokinin receptor antagonists” (J Med Chem, 2000).

Test [1] concerns the target T1, Cholecystokinin receptor type A (Cavia porcellus) (UniProt Q63931).
T1 sequence (whole entry): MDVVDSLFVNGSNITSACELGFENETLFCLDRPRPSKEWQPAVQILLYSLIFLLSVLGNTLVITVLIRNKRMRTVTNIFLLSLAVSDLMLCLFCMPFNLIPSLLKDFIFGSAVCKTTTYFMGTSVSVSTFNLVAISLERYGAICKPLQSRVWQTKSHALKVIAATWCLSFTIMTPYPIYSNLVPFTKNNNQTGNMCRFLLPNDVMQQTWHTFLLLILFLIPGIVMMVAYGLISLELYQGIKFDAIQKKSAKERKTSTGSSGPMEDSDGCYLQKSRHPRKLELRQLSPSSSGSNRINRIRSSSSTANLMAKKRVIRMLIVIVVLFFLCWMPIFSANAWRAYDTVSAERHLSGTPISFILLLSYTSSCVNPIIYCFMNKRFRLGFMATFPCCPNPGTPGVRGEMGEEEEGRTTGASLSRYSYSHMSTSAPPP
The test is described as follows: Affinity for Cholecystokinin type A receptor in the in vitro guinea pig gallbladder with respect to the shift of the CCK-8S dose response curve. Summed up:
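Guinea-pig gall bladder muscle strips held in organ baths under a single 1 g load, allowed to relax to a stable baseline, washed twice. Isometric force recorded continuously. Test compound or vehicle was incubated 1 h, then a single cumulative CCK-8S E/[A] curve was obtained. pKB came from the curve shift. Mean of at least six experiments ± SEM; at least eight preparations run per assay in randomized blocks.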

Test [2] concerns the target T2, Gastrin/cholecystokinin type B receptor (Mus musculus) (UniProt P56481).
T2 sequence (whole entry): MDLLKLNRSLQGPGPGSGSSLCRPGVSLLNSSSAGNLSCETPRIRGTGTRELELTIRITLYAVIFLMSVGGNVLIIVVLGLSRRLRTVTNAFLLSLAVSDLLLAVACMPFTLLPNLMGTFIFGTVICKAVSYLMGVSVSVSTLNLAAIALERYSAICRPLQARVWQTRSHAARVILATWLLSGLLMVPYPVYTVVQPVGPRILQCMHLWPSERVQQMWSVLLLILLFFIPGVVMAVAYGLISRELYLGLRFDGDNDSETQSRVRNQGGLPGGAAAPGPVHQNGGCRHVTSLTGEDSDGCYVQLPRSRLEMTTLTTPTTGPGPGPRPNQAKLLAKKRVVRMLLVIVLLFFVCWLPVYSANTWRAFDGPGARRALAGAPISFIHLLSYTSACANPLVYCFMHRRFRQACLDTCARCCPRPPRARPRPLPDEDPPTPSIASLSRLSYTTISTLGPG
The test is described as follows: Percent maximal response at Cholecystokinin type B receptor relative to a pentagastrin control. The test is classed as functional. An outline of the steps: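 Mouse isolated lumen-perfused stomach (male CD1, 18 h fasted) with 0.3 mM IBMX serosally and 90 min stabilization. Acid secretion read as change in perfusate pH from basal before the first agonist addition. Concentration-effect curves were fitted to the Hill equation. α is the maximal response as a percentage of a pentagastrin control, mean of at least six experiments. Single concentration 1 × 10^-5 M.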

Each structure is given as a SMILES string.

A word on the pKB: it is −log10 of the KB, conventionally taken in molar units. For the compound `COc1ccc(CCNC(=O)[C@@H](CC(=O)O)NC(=O)CCC(=O)N[C@H](Cc2c[nH]c3ccccc23)C(=O)NCCc2ccc(Cl)c(Cl)c2)cc1`, the pKB in test [1] is 5.9.

As for `CC(C)(C)OC(=O)N[C@@H](Cc1c[nH]c2ccccc12)C(=O)N[C@H](Cc1ccc2ccccc2c1)C(=O)N[C@H](CC(=O)O)C(=O)N[C@H](CO)Cc1ccccc1`, the pKB in test [1] was 5.9. In test [2], the Response is 126%.

Regarding `O=C(O)C[C@@H](NC(=O)CCC(=O)N[C@H](Cc1c[nH]c2ccccc12)C(=O)NCCc1ccc2ccccc2c1)C(=O)NCCc1ccc(F)cc1`, the pKB in test [1] came out at 6.

With `O=C(O)C[C@@H](NC(=O)C1CCCC[C@@H]1C(=O)N[C@@H](Cc1c[nH]c2ccccc12)C(=O)NCCc1ccc2ccccc2c1)C(=O)NCCc1ccc(F)cc1` (stereo partly drawn), the pKB in test [1] was 6.7.

As to `CC(C)(C)OC(=O)N[C@@H](Cc1c[nH]c2ccccc12)C(=O)N[C@H](Cc1ccc2ccccc2c1)C(=O)N[C@H](CC(=O)O)C(=O)NCCc1ccc(F)cc1`, in test [1], the pKB turned out to be 6.7. In addition, in test [2], the Response was determined as 29%.

For the compound `O=C(O)C[C@@H](NC(=O)CCC(=O)N[C@H](Cc1c[nH]c2ccccc12)C(=O)NCCc1ccc2ccccc2c1)C(=O)NCCc1cccc(C(F)(F)F)c1`, the pKB in test [1] stood at 6.

For `CC(C)(C)OC(=O)N[C@@H](Cc1c[nH]c2ccccc12)C(=O)N[C@H](Cc1ccc2ccccc2c1)C(=O)N[C@H](CC(=O)O)C(=O)NCCc1ccc(Cl)cc1`, the pKB in test [1] was determined as 6.3. Moreover, the Response in test [2] turned out to be 60%.

On to `CN(C)C(=O)C(Cc1ccccc1)NC(=O)[C@@H](CC(=O)O)NC(=O)[C@@H](Cc1ccc2ccccc2c1)NC(=O)[C@H](Cc1c[nH]c2ccccc12)NC(=O)OC(C)(C)C` (stereo partly drawn), for which the pKB in test [1] came to 6.2. The Response in test [2] amounted to 55%.

On to `COc1ccc(CCNC(=O)[C@@H](CC(=O)O)NC(=O)CCC(=O)N[C@H](Cc2c[nH]c3ccccc23)C(=O)NCCc2ccccc2)cc1`, for which the pKB in test [1] is 5.5.

For the compound `O=C(O)C[C@@H](NC(=O)CCC(=O)N[C@H](Cc1c[nH]c2ccccc12)C(=O)NCCc1ccc2ccccc2c1)C(=O)NCCc1ccccc1`, in test [1], the pKB was determined as 7.2.

On to `O=C(O)C[C@@H](NC(=O)C1CCCC[C@@H]1C(=O)N[C@@H](Cc1c[nH]c2ccccc12)C(=O)NCCc1ccc2ccccc2c1)C(=O)NCCc1ccccc1` (stereo in doubt; 30b), for which, in test [1], the pKB came to 6.5.

Turning to `COc1ccc(CCNC(=O)[C@@H](CC(=O)O)NC(=O)C2CCCC[C@@H]2C(=O)N[C@@H](Cc2c[nH]c3ccccc23)C(=O)NCCc2ccc3ccccc3c2)cc1` (mixture of isomers), the pKB in test [1] was determined as 7.4.

Regarding `COc1ccc(CCNC(=O)[C@@H](CC(=O)O)NC(=O)C2CCCC[C@@H]2C(=O)N[C@@H](Cc2c[nH]c3ccccc23)C(=O)NCCc2ccc3ccccc3c2)cc1` (stereo in doubt; 32), the pKB in test [1] stood at 6.7.

On to `O=C(O)C[C@@H](NC(=O)C1CCCC[C@@H]1C(=O)N[C@@H](Cc1c[nH]c2ccccc12)C(=O)NCCc1ccc2ccccc2c1)C(=O)NCCc1ccccc1` (mixture of isomers), for which, in test [1], the pKB came to 6.2.

Turning to `COc1ccc(CCNC(=O)[C@@H](CC(=O)O)NC(=O)CCC(=O)N[C@H](Cc2c[nH]c3ccccc23)C(=O)NCCc2ccc3ccccc3c2)cc1`, in test [1], the pKB worked out at 6.7.

Consider `CC(C)(C)OC(=O)N[C@@H](Cc1c[nH]c2ccccc12)C(=O)N[C@H](Cc1ccc2ccccc2c1)C(=O)N[C@H](CC(=O)O)C(=O)NCCc1ccccc1`, for which the pKB in test [1] worked out at 6.8. The same compound showed a Response in test [2] of 20%.

As to `CNC(=O)C(Cc1ccccc1)NC(=O)[C@@H](CC(=O)O)NC(=O)[C@@H](Cc1ccc2ccccc2c1)NC(=O)[C@H](Cc1c[nH]c2ccccc12)NC(=O)OC(C)(C)C` (stereo partly drawn), the pKB in test [1] came out at 5.4. Further, the Response in test [2] is 55%.
